ALR inh = inhibitors of human ALR sulfhydryl oxidase, primary screen, biochemical, H2O2 detection, HRP-luminol luminescence, single point; purified ALR, DTT oxidation; inhibition, % (no concentration beside the values); actives 3.8% (n = 290,000); AID 485317, 2010;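 active means mean replicate inhibition above about 79%, with every replicate also reaching it, limit read from the data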
Target sequence (P55789 whole entry, looked up): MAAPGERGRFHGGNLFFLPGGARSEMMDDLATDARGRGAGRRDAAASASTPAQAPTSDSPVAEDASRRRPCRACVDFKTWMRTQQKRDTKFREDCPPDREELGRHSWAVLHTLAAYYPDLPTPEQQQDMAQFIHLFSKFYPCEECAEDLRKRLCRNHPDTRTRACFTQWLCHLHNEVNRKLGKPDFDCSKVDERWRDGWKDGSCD
N-glyco inh = increase of ERlucT glycosylation luciferase signal, primary screen, N-linked glycosylation inhibitor project, D54 ERlucT cells, luminescence, set 2; actives 0.23% (n = 360,000); D54 ERlucT glycosylation luciferase reporter, 24 h; percent of 100 nM tunicamycin response; reporter increase, % at 12.5 µM;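 active means mean luciferase reporter signal, scaled so untreated is 0 and the glycosylation-blocking control 100, at or above a set limit in every replicate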;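 further: luciferase carries N-glycosylation sites so blocking glycosylation raises the light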
T cell modulator = modulators of CD8 T cell-vesicle binding, primary screen, mouse 2C CD8+ T cells, flow cytometry. actives 0.068% (n = 330,000). AID 2052, 2009. 2C CD8+ T cell-vesicle binding; stronger effect = lower value. response (vesicle binding), % at 7 µM;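 active means response, share of CD8 T cells binding vesicles, and their 90th percentile fluorescence all below set limits, cut at about 80% in these data, passing the limit was not always enough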;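 further: values below 100% mean blocked vesicle binding to the CD8+ T cells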
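Assay system – 2C mouse CD8+ T cells · Also added – QL9-loaded Drosophila micro-vesicles · Timing – Cell–vesicle co-incubation 1.5 h at 37 °C, staining 20 min on ice · Signal – flow cytometry of vesicle-bound cells · Measure – percent CD8+ FL2 mean versus row control · Controls – Peptide-free naked vesicles (low) and QL9 vesicles with 0.7% DMSO vehicle (high)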
Of the large screens only hits and unclear results are named; the others gave an inactive call. The sample as a whole holds a higher share of hits than the screen did.

O=C(O)c1ccccc1OC(C(=O)Nc1cc(Cl)cc(Cl)c1)c1ccccc1 (configuration not stated)	N-glyco inh 29
Cc1ccccc1SCC(=O)OCC(=O)Nc1ccc(N(C)C)cc1	ALR inh 99
Cn1c2ccccc2c2cc(C(=O)N3CCN(CCO)CC3)sc21	ALR inh 99
CNS(=O)(=O)c1cn(CC(=O)N(C)Cc2ccccc2)cc1S(=O)(=O)NC	none
C=CCc1ccccc1OCCNCc1ccccc1	none
COc1ccc(N2CC(C(=O)Nc3ccccc3C(=O)NCc3ccco3)CC2=O)cc1 (configuration not stated)	none (no result: ALR inh)
CC1CC(C)CN(C(=O)c2ccc3nc[nH]c3c2)C1 (configuration not stated)	none
Cc1cc(N/N=C/c2ccccc2O)c2ccccc2n1	ALR inh 99
COc1cccc(OC)c1C(=O)Nc1ccc(C)cc1C(=O)c1ccccc1	none
CCOC(=O)c1[nH]cnc1C(=O)N1CCC(C)CC1	none
COc1ccc(-[n+]2c(C)cc(/C=C3\Sc4ccccc4N3C)cc2C)cc1	ALR inh 94.9
COc1ccccc1N(C)S(=O)(=O)c1ccc(C)c(C(=O)NCc2ccccn2)c1	none
CCOC(=O)N1CCN(C(=O)CCCCCn2c(=S)[nH]c3ccsc3c2=O)CC1	ALR inh 93.4
N#CC1(NC(=O)CSc2nc3ccc([N+](=O)[O-])cc3s2)CCCCC1	none
Cc1cccc(NC(=S)N/N=C/c2cccc(O)c2)c1C	none (no result: ALR inh)
CCCc1c(O)nc(SCCN(CC)CC)n(C(=O)c2ccccc2)c1=O	ALR inh 98
c1cncc(CN=C2Nc3ccccc3CS2)c1	ALR inh 98
O=c1c2sccc2nc(SCc2ccc([N+](=O)[O-])cc2)n1Cc1ccccn1	ALR inh inconclusive
Nc1c(C=C2C=CC(=O)C=C2)c(=O)nc2sc(CC(=O)N3CCCCC3)nn12	none (no result: ALR inh)
CC(=O)Nc1ccc(SC[C@H](Cc2ccccc2)N2CCN(CCc3ccccc3)CCC2=O)cc1	none (no result: ALR inh, T cell modulator)
O=C(Cn1cc2c(n1)CCCC2)NC1CCCCCC1	none
Cn1ncc(Br)c1C(=O)N1CCCC1	none
c1ccc(CCCN2CCOCC2)cc1	none
CC(=O)Nc1ccc(C(=O)COC(=O)c2cccs2)c(F)c1	none
CC12CCC(C(=O)N(CC(O)CN3CCCCCC3)C1=O)C2(C)C (configuration not stated)	none (no result: ALR inh)
O=C1c2c(O)ccc(O)c2C(=O)c2c(NCCNCCO)ccc(NCCNCCO)c21	ALR inh 100
CCOC(=O)C1CCCN(C(=O)CN2C(=O)/C(=C/c3ccc(OC)cc3)Oc3ccccc32)C1 (configuration not stated)	none
COc1ccccc1-c1cn[nH]c1-c1ccc(OCC(=O)NN)cc1O	ALR inh 95
CCOc1ccc(CCNC(=O)CS(=O)(=O)Cc2nc(-c3ccccc3F)oc2C)cc1	none
Nc1nccnc1C(=O)OCC(=O)C12CC3CC(CC(C3)C1)C2	none
CCN(CC)CCn1c(SCC(=O)Nc2ccc(F)cc2)nc2c(sc3ccccc32)c1=O	ALR inh 99 (no result: N-glyco inh)
CCC(=O)N1CCN=C1SCc1cccc(F)c1	ALR inh 96.5
O=C(Nc1oc2ccccc2c(=O)c1-c1ccccc1)c1ccco1	none (no result: ALR inh, T cell modulator)
Cc1cc(NC(=O)CSc2cn(CC(=O)N(C(C)C)C(C)C)c3ccccc23)no1	ALR inh 98
COc1ccc(NC(=O)Nc2cccc(OC)c2)cc1	none
CCOc1ccc(N(CC(=O)Nc2ccc(OC)cc2)C2=NC3CS(=O)(=O)CC3S2)cc1 (configuration not stated)	ALR inh 99
Cc1cc(=O)[nH]c(SCc2cccc(Br)c2)n1	none
Cc1c(NC(=S)N/N=C/c2cccc(O)c2)c(=O)n(-c2ccccc2)n1C	ALR inh inconclusive
COc1ccccc1NC(=O)c1cc2c(CO)cnc(C)c2oc1=Nc1ccc(OC)c(OC)c1	none
O=C(CSc1nnc(CNC(=O)c2cccs2)o1)Nc1cccc(Cl)c1	ALR inh 98
CC(=S)/C=C1\Sc2ccccc2N1C	ALR inh 83
CC(Sc1ncccn1)C(=O)N1CCc2ccccc21 (configuration not stated)	none (no result: ALR inh, T cell modulator)
Oc1ccc(Cl)cc1CNc1cnc2ccccc2c1	none
CCCC[C@@H]1CCCO[C@@](C(=O)NCc2cc(C)n(C)n2)(C(F)(F)F)C1	none
COc1ccc(C(=O)/C=C2\Sc3ccccc3N2C)cc1	none
Cc1cccc(Nc2nc(-c3cccs3)cs2)n1	ALR inh 94
CCOC(=O)c1[nH]c2ccc(OC)cc2c1N=CN(C)C	ALR inh 98.1
Cc1ccccc1NC(=O)CSC(N)=O	none (no result: ALR inh)
CN(CCNC(=O)C1CCN(S(=O)(=O)N2CCOCC2)CC1)CCc1ccccc1	none
CCCOc1ccccc1N1C(=O)CC(N(O)c2ccccc2)C1=O (configuration not stated)	ALR inh 97
Cc1onc(-c2c(F)cccc2Cl)c1C(=O)N(C)C1CCCCC1	none
CC(=O)CCC(=O)CNC(=O)CC[C@H]1O[C@@H](n2ccc(=O)[nH]c2=O)[C@H](O)[C@@H]1O	none (no result: ALR inh, T cell modulator)
COc1ccc(CCNC(=O)COC(=O)c2cccs2)cc1OC	none
CNC(=S)NNc1nncc2ccccc12	ALR inh 106
Cc1ccc(NC(=O)c2sc(Cl)nc2C)c(C)c1	none
CCOC(=O)CNC(=O)C1CCN(S(=O)(=O)c2ccc(-c3nn[nH]n3)cc2)CC1	none
CCCS(=O)(=O)NC(=O)C1(C)CCCN(C(=O)c2ccc(C(F)(F)F)cc2)C1 (configuration not stated)	none (no result: ALR inh, T cell modulator)
CN(C)c1ccc(N2[C@@H](CC(=O)O)c3cc(C(F)(F)F)ccc3S2(=O)=O)cc1	none
O=c1c(Cc2ccc(Cl)cc2Cl)c(O)ccn1CCCN1CCOCC1	none (no result: ALR inh)
O=S(=O)(c1ccc(Cl)cc1)N1CCN=C1SCc1cccc(Cl)c1	none (no result: ALR inh)
O=C(Cc1cccs1)NNC(=S)NC(=O)c1ccccc1	ALR inh 98.2
CC(Cc1ccc(O)c(O)c1)C(C)Cc1ccc(O)c(O)c1 (configuration not stated)	ALR inh 99 (no result: N-glyco inh)
c1c2c(cc3sc(N4CCOCC4)nc13)OCO2	ALR inh 97
COC(=O)c1ccc(COc2ccccc2/C=C(\C#N)C(=O)Nc2ccccc2C)cc1	none
Nc1nc(C2CCOCC2)cs1	none
COc1cc(C2NC(=O)NC(c3ccccc3)=C2C(C)=O)ccc1OCC#N (configuration not stated)	none
Cc1cc2c(=Cc3ccc(N(C)C)cc3)c3ccccc3n2[n+]1C	N-glyco inh 66.4 (no result: ALR inh, T cell modulator)
CCC(c1nnnn1CS(=O)(=O)c1ccc(C)cc1)N1CCC(C(N)=O)CC1 (configuration not stated)	none
COc1cccc(-c2nc(N3CCN(C)CC3)c3ccccc3n2)c1O	N-glyco inh 129.3
Nc1c(-c2ccc(Cl)cc2)cnn1-c1cccc([N+](=O)[O-])c1	none
CC(C)OCC1CO1 (configuration not stated)	none
